Consider eleven compounds from ChEMBL document CHEMBL1148112, “Inhibition of tumor-promoting effects by poricoic acids G and H and other lanostane-type triterpenes and cytotoxic activity of poricoic acids A and G from Poria cocos” (J Nat Prod, 2002).

What is called GI50 is the concentration that inhibits growth by half.

Series [1] deals with Raji. Briefly: Inhibition of 12-O-tetradecanoylphorbol-13-acetate induced EBV-early antigen activation in human Raji cells assessed as EA activation at 500 molar ratio after 48 hrs by indirect immunofluorescence method relative to TPA. The class given is cell-based. Set-up: scale not given: the % may be the effect or the level left. Conditions: human gammaherpesvirus 4. The method in brief:
(§1)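 Raji cells (EBV genome-carrying, nonproducer) at 1 × 10^6/mL in 10% FBS RPMI 1640, incubated 37 °C for 48 h with n-butyric acid (4 mM) plus 32 pmol TPA (20 ng/mL), compound added in DMSO. EA-positive cells detected by indirect immunofluorescence using NPC patient sera; at least 500 cells counted, run twice, expressed relative to butyric acid + TPA control.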

The nature of series [2]: Cytotoxicity against human Raji cells assessed as cell viability at 1000 molar ratio. The class given is cell-based. Conditions: read-out: Activity.
The subject of series [3] is Raji. Kind of series: Inhibition of 12-O-tetradecanoylphorbol-13-acetate induced EBV-early antigen activation in human Raji cells assessed as EA activation at 1000 molar ratio after 48 hrs by indirect immunofluorescence method relative to TPA. Format: cell-based. Set-up: scale not given: the % may be the effect or the level left. As to conditions: human gammaherpesvirus 4. The essentials:
as §1

Series [4] has as its system Raji. Kind of series: Inhibition of 12-O-tetradecanoylphorbol-13-acetate induced EBV-early antigen activation in human Raji cells assessed as EA activation at 10 molar ratio after 48 hrs by indirect immunofluorescence method relative to TPA. The class given is cell-based. Conditions: human gammaherpesvirus 4. The essentials: as §1
The subject of series [5] is Raji. Kind of series: Inhibition of 12-O-tetradecanoylphorbol-13-acetate induced EBV-early antigen activation in human Raji cells assessed as EA activation at 100 molar ratio after 48 hrs by indirect immunofluorescence method relative to TPA. As to conditions: human gammaherpesvirus 4. Format: cell-based. The essentials: as §1
Series [6] in a line: Growth inhibition of human NCI60 cells after 48 hrs by sulforhodamine B assay. Format: functional. As to conditions: NCI60, 48 h. The essentials: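 NCI 60-cell panel (lung, colon, melanoma, renal, ovarian, brain, leukemia), continuous 48 h exposure, at least five 10-fold dilutions from a top concentration of 10^-4 M; cell growth estimated by sulforhodamine B protein staining.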
(In general: Sulforhodamine B stains cellular protein and so reports cell mass.)

Consider `C=C(CC[C@@H](C(=O)O)[C@H]1[C@H](O)C[C@@]2(C)C3=CC[C@H]4C(C)(C)[C@H](O)CC[C@]4(C)C3=CC[C@]12C)C(C)C`, for which the Activity in series [1] is 25.5%; in series [3] it was 0%. Further, the viability at 1000 molar ratio in series [2] turned out to be 70%. For the same compound, the EA activation relative to TPA control in series [4] is 93.8%. In series [5], the Remaining EA activation relative to TPA control stood at 67%.

In the case of `C=C(CC[C@@H](C(=O)O)[C@H]1[C@H](O)C[C@@]2(C)C3=C(CC[C@]12C)[C@@]1(C)CC[C@H](O)C(C)(C)[C@@H]1CC3)C(C)C` [TUMULOSIC ACID], the Activity in series [1] was determined as 22.7%; in series [3], 0%. In series [2], the viability at 1000 molar ratio came to 70%. In addition, the EA activation relative to TPA control in series [4] was 90.5%. Moreover, the Remaining EA activation relative to TPA control in series [5] is 64.9%.

As for `C=C(C)[C@@H]1CC=C2C(=CC[C@]3(C)[C@@H]([C@@H](CCC=C(C)C)C(=O)O)[C@H](O)C[C@@]23C)[C@@]1(C)CCC(=O)O` [PORICOIC ACID B], the Activity in series [1] came out at 14.3%; in series [3], 0%. Moreover, in series [2], the viability at 1000 molar ratio came out at 70%. In series [4], the EA activation relative to TPA control was 80.7%. Further, the Remaining EA activation relative to TPA control in series [5] is 54%.

For the compound `C=C(C)[C@@H]1CCC2=C(CC[C@]3(C)[C@@H]([C@@H](CCC=C(C)C)C(=O)O)[C@H](O)C[C@@]23C)[C@@]1(C)CCC(=O)O` [PORICOIC ACID G], the results for the Activity in series [1] and in series [3] were 16% and 0%, respectively. In series [2], the viability at 1000 molar ratio was 70%. The EA activation relative to TPA control in series [4] was 82.8%. Besides, the Remaining EA activation relative to TPA control in series [5] was determined as 55.9%.

For `CC1=C(/C=C/C(C)=C/C=C/C(C)=C/C=C/C=C(C)/C=C/C=C(C)/C=C/C2=C(C)CCCC2(C)C)C(C)(C)CCC1`, the Activity in series [3] was found to be 8.6%. Also, the EA activation relative to TPA control in series [4] amounted to 100%.

Regarding `C=C(CC[C@@H](C(=O)O)[C@H]1[C@H](O)C[C@@]2(C)C3=CC[C@H]4C(C)(C)C(=O)CC[C@]4(C)C3=CC[C@]12C)C(C)C` [POLYPORENIC ACID B], the Activity in series [1] came out at 26.3%; in series [3], 0%. The viability at 1000 molar ratio in series [2] came out at 70%. Further, the EA activation relative to TPA control in series [4] is 92.6%. In series [5], the Remaining EA activation relative to TPA control came to 68.7%.

Turning to `C=C(CC[C@@H](C(=O)O)[C@H]1[C@H](O)C[C@@]2(C)C3=CC[C@H]4C(C)(C)[C@H](O)CC[C@]4(C)C3=CC[C@]12C)C(C)(C)O`, the values for the Activity in series [1] and in series [3] were 13.2% and 0%, respectively. Also, the viability at 1000 molar ratio in series [2] was 70%. Moreover, the EA activation relative to TPA control in series [4] is 79.4%. The Remaining EA activation relative to TPA control in series [5] was found to be 51.6%.

In the case of `C=C(CC[C@@H](C(=O)O)[C@H]1[C@H](O)C[C@@]2(C)C3=C(CC[C@]12C)[C@@](C)(CCC(=O)O)[C@H](C(=C)C)CC3)C(C)C` [PORICOIC ACID H], the Activity was determined as 15.7% in series [1] and 0% in series [3]. In series [2], the viability at 1000 molar ratio was 70%. Besides, the EA activation relative to TPA control in series [4] turned out to be 80.8%. Also, the Remaining EA activation relative to TPA control in series [5] was 53.8%.

Take `C=C(CC[C@@H](C(=O)O)[C@H]1[C@H](O)C[C@@]2(C)C3=CC[C@@H](C(=C)C)[C@](C)(CCC(=O)O)C3=CC[C@]12C)C(C)C` [PORICOIC ACID A]: the GI50 in series [6] was determined as 15 µM. In addition, the Activity was found to be 18.5% in series [1] and 0% in series [3]. The viability at 1000 molar ratio in series [2] came out at 70%. In series [4], the EA activation relative to TPA control stood at 83.8%. Also, in series [5], the Remaining EA activation relative to TPA control was 58.9%.

Take `COC(=O)[C@]1(C)CCC[C@]2(C)c3ccc(C(C)C)cc3CC[C@@H]12` [METHYL DEHYDROABIETATE]: the Activity in series [1] stood at 23.2%; in series [3], 0%. The viability at 1000 molar ratio in series [2] turned out to be 60%. The EA activation relative to TPA control in series [4] was determined as 91.6%. Besides, the Remaining EA activation relative to TPA control in series [5] was determined as 68.3%.

In the case of `C=C(CC[C@@H](C(=O)O)[C@H]1[C@H](O)C[C@@]2(C)C3=CC[C@H]4C(C)(C)[C@@H](O)CC[C@]4(C)C3=CC[C@]12C)C(C)C` [DEHYDROTUMULOSIC ACID], the values for the Activity in series [1] and in series [3] were 22.7% and 0%, respectively. The viability at 1000 molar ratio in series [2] worked out at 70%. Further, in series [4], the EA activation relative to TPA control worked out at 90.5%. The Remaining EA activation relative to TPA control in series [5] was 64.9%.
